According to ChEMBL document CHEMBL3860059, “Design, Synthesis, and Biological Evaluation of First-in-Class Dual Acting Histone Deacetylases (HDACs) and Phosphodiesterase 5 (PDE5) Inhibitors for the Treatment of Alzheimer's Disease” (J Med Chem, 2016):

Assays:
[1] = target: Histone deacetylase 1 (Homo sapiens, UniProt Q13547); assay: Inhibition of full length recombinant human C-terminal His/Flag-tagged HDAC1 expressed in baculovirus infected Sf9 cells using fluorogenic HDAC substrate after 30 mins by fluorescence analysis
Method in brief: (§1)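 Full-length human recombinant HDAC1 (0.4 μg/mL final), HDAC2 (1.5 μg/mL), HDAC3/NCOR2 (0.1 μg/mL) or HDAC6 (3.6 μg/mL) with 10 μM fluorogenic acetyl-lysine substrate and 0.1 mg/mL BSA, 1% DMSO, 30 min at 37 °C; lysine developer 20 min at room temperature; fluorescence ex 355/em 460 nm. Vehicle = positive control, no enzyme = negative; IC50 from curve fit.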

[2] = Selectivity ratio of pIC50 for full length recombinant human N-terminal GST tagged HDAC6 expressed in baculovirus infected Sf9 cells to pIC50 for full length recombinant human C-terminal His/Flag-tagged HDAC1 expressed in baculovirus infected Sf9 cells
[3] = target: cGMP-specific 3',5'-cyclic phosphodiesterase (Homo sapiens, UniProt O76074); assay: Inhibition of full length recombinant human N-terminal GST-tagged PDE5A1 expressed in baculovirus infected Sf9 cells using cGMP as substrate after 30 mins by HTRF assay
[4] = target: T1, Protein deacetylase HDAC6 (Homo sapiens, UniProt Q9UBN7); assay: Inhibition of full length recombinant human N-terminal GST tagged HDAC6 expressed in baculovirus infected Sf9 cells using fluorogenic HDAC substrate after 30 mins by fluorescence analysis; method in brief: as §1
T1 sequence (Q9UBN7 whole entry): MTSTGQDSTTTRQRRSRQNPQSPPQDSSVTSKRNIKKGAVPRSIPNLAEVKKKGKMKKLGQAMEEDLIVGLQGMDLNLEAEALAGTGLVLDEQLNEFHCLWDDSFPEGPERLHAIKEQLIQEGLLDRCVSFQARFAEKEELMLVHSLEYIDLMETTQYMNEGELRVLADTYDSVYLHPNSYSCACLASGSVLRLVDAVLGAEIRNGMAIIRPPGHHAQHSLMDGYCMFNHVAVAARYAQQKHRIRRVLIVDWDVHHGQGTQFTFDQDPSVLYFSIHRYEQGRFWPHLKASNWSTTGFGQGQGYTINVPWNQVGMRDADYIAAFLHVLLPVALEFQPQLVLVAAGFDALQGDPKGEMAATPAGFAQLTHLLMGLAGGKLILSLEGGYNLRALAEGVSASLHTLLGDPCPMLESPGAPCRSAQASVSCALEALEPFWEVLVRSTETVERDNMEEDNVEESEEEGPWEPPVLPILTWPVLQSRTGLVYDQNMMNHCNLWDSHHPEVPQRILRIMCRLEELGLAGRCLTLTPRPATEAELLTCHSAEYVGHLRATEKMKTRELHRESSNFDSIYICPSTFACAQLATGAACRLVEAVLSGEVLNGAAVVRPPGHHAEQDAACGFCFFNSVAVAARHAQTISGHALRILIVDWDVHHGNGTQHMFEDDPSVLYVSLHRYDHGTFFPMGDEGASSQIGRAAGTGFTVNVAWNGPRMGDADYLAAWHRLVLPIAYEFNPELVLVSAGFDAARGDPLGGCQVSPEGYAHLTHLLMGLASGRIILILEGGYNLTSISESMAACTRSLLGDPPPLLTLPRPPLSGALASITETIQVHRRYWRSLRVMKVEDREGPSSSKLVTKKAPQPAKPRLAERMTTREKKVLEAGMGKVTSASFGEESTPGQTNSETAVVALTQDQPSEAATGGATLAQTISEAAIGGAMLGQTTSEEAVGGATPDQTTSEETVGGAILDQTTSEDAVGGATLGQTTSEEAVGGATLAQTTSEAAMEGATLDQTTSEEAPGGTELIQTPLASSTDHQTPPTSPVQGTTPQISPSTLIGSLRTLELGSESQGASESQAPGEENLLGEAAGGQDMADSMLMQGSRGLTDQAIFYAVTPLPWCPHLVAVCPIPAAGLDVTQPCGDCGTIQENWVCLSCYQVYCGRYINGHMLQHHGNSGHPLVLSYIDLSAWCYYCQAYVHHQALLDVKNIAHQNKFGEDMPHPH

[5] = target: Histone deacetylase 2 (Homo sapiens, UniProt Q92769); assay: Inhibition of full length recombinant human C-terminal His-tagged HDAC2 expressed in baculovirus infected Sf9 cells using fluorogenic HDAC substrate after 30 mins by fluorescence analysis; method in brief: as §1
[6] = Cytotoxicity against human THLE2 cells assessed as reduction in cell viability after 72 hrs by ATP Vialight assay; format: toxicity, cell-based, THLE-2; settings: read-out: LC50
Method in brief: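 Immortalized human liver THLE-2 cells in BEGM with 0.7 μg/mL phosphoethanolamine, 0.5 ng/mL EGF, antibiotics and 10% FBS, seeded at 10,000 cells/well and left 24 h at 37 °C. Compounds were added at final 0–100 μM in 1% DMSO for 72 h. Cellular ATP was read by luminescence after 45 min lysis.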

[7] = target: Histone deacetylase 3/Nuclear receptor corepressor 2 (HDAC3/NCoR2) (Homo sapiens, UniProt O15379); assay: Inhibition of full length recombinant human C-terminal His-tagged HDAC3/N-terminal GST-tagged NCOR2 (395 to 489 residues) expressed in baculovirus infected Sf9 cells using fluorogenic HDAC substrate after 30 mins by fluorescence analysis
[8] = Selectivity ratio of pLC50 for mouse primary glial cells to pLC50 for human THLE2 cells; format: ADME, cell-based; settings: mouse primary glial cells versus THLE2 cells
[9] = Passive membrane permeability of the compound at 50 uM after 18 hrs by PAMPA; format: ADME; settings: read-out: Peff
Method in brief: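 PAMPA: 50 μM donor solution in PBS/EtOH 70:30 over PVDF membrane precoated with PBL/dodecane (20 mg/mL); PBS/EtOH acceptor; 18 h at 20 °C without shaking; duplicates; donor and acceptor concentrations by UV absorbance corrected against vehicle.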

Sequence of Histone deacetylase 1 (Q13547 whole entry): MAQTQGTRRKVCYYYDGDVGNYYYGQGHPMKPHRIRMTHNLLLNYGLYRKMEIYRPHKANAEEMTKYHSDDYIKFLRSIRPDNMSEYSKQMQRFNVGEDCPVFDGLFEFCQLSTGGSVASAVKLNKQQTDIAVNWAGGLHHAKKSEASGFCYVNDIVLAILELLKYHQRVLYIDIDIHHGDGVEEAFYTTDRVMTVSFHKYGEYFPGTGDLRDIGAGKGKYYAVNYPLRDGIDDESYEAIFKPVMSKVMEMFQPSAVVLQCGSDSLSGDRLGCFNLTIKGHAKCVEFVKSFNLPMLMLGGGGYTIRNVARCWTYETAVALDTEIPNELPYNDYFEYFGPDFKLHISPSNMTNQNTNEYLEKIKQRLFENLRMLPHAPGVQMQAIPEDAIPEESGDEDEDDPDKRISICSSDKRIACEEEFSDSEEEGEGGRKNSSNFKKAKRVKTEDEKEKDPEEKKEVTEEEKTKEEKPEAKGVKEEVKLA
Sequence of Histone deacetylase 3/Nuclear receptor corepressor 2 (HDAC3/NCoR2) (O15379 whole entry, the tested form may be a part): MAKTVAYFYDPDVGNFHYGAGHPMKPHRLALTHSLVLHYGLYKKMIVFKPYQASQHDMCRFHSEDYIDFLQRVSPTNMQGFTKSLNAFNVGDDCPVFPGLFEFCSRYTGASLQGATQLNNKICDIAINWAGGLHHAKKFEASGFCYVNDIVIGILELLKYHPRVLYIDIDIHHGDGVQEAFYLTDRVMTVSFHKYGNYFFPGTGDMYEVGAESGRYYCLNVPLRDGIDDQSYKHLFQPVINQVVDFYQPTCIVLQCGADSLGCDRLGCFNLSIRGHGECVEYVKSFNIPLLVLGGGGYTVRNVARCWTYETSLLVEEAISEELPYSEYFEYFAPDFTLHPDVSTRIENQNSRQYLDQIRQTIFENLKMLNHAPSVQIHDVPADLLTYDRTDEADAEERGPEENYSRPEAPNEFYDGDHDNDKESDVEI
Sequence of Histone deacetylase 3/Nuclear receptor corepressor 2 (HDAC3/NCoR2) (Q9Y618 whole entry, further chain, the tested form may be a part): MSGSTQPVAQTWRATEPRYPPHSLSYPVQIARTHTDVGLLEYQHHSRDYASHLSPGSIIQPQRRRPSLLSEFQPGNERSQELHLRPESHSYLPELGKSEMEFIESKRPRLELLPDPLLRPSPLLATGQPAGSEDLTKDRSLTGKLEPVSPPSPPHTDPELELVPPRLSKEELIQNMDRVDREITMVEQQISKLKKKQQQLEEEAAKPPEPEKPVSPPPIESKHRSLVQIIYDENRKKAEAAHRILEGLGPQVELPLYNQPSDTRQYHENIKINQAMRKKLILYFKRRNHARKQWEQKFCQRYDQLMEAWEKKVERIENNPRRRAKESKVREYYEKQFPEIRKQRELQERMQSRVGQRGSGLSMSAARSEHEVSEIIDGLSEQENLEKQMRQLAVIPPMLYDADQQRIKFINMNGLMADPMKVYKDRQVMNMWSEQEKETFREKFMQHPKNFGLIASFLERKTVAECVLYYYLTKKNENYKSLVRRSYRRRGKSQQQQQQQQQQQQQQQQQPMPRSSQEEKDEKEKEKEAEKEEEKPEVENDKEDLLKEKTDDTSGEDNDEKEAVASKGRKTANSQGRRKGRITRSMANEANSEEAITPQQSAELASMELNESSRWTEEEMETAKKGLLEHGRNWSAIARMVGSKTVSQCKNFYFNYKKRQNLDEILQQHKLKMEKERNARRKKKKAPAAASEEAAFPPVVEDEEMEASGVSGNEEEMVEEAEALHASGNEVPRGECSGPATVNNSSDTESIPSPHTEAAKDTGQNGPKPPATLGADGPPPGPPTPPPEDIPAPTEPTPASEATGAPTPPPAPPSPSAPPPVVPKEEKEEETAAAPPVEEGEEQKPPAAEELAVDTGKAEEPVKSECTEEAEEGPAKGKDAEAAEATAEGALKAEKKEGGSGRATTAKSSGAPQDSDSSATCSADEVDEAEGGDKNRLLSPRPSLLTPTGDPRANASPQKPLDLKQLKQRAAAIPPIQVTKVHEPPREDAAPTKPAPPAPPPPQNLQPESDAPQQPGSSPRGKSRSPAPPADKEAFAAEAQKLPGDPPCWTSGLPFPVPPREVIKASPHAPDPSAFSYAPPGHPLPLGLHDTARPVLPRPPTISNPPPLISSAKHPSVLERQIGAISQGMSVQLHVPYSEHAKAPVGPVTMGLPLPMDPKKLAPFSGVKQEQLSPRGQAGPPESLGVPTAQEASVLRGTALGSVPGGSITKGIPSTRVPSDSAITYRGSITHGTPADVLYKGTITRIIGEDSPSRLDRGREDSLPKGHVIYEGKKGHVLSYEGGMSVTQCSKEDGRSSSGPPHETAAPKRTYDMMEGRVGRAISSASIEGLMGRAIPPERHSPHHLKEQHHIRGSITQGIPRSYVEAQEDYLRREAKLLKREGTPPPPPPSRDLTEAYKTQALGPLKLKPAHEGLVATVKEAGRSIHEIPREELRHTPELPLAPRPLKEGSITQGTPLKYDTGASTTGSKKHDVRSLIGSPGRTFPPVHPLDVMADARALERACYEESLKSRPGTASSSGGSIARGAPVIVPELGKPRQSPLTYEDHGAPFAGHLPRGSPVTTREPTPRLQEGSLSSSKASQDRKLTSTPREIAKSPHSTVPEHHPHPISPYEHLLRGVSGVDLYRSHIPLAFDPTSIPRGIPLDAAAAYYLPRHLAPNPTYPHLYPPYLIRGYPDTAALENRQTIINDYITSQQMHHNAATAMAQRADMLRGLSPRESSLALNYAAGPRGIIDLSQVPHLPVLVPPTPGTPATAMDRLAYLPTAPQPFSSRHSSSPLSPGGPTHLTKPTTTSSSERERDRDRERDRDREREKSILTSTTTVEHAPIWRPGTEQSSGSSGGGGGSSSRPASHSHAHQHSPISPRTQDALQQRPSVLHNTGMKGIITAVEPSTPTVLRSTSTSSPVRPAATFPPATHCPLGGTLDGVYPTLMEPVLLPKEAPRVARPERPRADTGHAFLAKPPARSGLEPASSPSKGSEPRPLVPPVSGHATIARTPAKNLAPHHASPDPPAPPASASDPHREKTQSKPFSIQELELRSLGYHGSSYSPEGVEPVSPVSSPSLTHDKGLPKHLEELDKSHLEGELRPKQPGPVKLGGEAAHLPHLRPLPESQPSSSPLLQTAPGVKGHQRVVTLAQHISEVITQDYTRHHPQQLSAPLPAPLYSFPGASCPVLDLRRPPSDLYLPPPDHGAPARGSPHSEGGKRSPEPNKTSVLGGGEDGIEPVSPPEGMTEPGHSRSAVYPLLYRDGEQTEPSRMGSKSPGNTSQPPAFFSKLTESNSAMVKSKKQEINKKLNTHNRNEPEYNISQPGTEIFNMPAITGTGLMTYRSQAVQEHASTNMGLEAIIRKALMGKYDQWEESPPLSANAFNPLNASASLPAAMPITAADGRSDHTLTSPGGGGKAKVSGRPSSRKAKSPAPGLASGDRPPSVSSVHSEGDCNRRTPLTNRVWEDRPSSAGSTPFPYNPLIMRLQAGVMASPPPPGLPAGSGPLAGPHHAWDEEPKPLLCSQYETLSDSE
Sequence of Histone deacetylase 2 (Q92769 whole entry): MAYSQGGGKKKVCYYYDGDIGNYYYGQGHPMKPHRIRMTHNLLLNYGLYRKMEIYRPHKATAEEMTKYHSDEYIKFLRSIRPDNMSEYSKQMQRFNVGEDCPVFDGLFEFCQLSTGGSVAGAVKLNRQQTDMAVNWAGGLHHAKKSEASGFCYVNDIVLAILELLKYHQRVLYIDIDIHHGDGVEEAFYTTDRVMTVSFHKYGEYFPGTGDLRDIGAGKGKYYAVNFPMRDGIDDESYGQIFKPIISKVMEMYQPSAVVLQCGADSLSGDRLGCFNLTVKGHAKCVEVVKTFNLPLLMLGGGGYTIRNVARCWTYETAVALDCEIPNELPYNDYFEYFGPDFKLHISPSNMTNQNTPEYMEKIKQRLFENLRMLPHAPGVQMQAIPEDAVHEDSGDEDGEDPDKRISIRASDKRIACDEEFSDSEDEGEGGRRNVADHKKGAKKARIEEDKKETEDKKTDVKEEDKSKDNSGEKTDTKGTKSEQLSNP

| SMILES | IC50 [1] [nM] | IC50 [3] [nM] | IC50 [4] [nM] | IC50 [5] [nM] | IC50 [7] [nM] | Papp at 18 h, 50 µM [9] [×10⁻⁶ cm/s] | Ratio pIC50 [2] | CC50 at 72 h [6] [nM] | selectivity ratio [8] |
| --- | --- | --- | --- | --- | --- | --- | --- | --- | --- |
| CCCc1nn(C)c2c(=O)[nH]c(-c3cc(NC4CCN(c5ncc(C(=O)NO)cn5)CC4)ccc3OCC)nc12 | 68 | 5 | 441 | 490 | 31 | 1.34 | > 0.6 | 2570 | < 0.4 |
| CCCc1nn(C)c2c(=O)[nH]c(-c3cc(C4CC4C(=O)NO)ccc3OCC)nc12 (configuration not stated) | 8750 | 20 | 5370 | > 20000 |  |  |  |  |  |
| CCCc1nn(C)c2c(=O)[nH]c(-c3cc(N4CCC5(CCN(c6ncc(C(=O)NO)cn6)CC5)C4)ccc3OCC)nc12 | 443 | 74 | 1900 | 1850 |  |  | > 0.6 |  |  |
| CCCc1nn(C)c2c(=O)[nH]c(-c3cc(Cc4ccc(CCC(=O)NO)cc4)ccc3OCC)nc12 | 2420 | 13 | 2350 | > 20000 | > 20000 |  |  |  |  |
| CCCc1nn(C)c2c(=O)[nH]c(-c3cc(CN4CC(C(=O)NO)C4)ccc3OCC)nc12 | > 20000 | 303 | > 10000 | > 20000 |  |  |  |  |  |
| CCCc1nn(C)c2c(=O)[nH]c(-c3cc(Oc4ccc(C(=O)NO)cc4)ccc3OCC)nc12 | 566 | 23 | 196 | 2250 |  | 3.68 |  |  | < 0.4 |
| CCCc1nn(C)c2c(=O)[nH]c(-c3cc(NC4CCC(C(=O)NO)CC4)ccc3OCC)nc12 (configuration not stated) | 5980 | 22 | 12700 | > 20000 |  |  |  |  |  |
| CCCc1nn(C)c2c(=O)[nH]c(-c3cc(CN4CCN(c5ncc(C(=O)NO)cn5)CC4)ccc3OCC)nc12 | 14 | 7 | 379 | 89 |  | 0.89 | > 1 |  | < 0.4 |
| CCCc1nn(C)c2c(=O)[nH]c(-c3cc(Cc4ccc(/C=C/C(=O)NO)cc4)ccc3OCC)nc12 | 1530 | 122 | 1790 | > 20000 |  |  |  |  |  |
| CCCc1nn(C)c2c(=O)[nH]c(-c3cc(N(C)C4CCN(c5ncc(C(=O)NO)cn5)CC4)ccc3OCC)nc12 | 25 | 10 | 584 | 166 | 43 |  | > 1 |  |  |
| CCCc1nn(C)c2c(=O)[nH]c(-c3cc(-c4ccc(C(=O)NO)cn4)ccc3OCC)nc12 | 354 | 4 | 79 | 1870 |  | 0.92 |  |  | < 0.4 |
| CCCc1nn(C)c2c(=O)[nH]c(-c3cc(OC4CCC(C(=O)NO)CC4)ccc3OCC)nc12 (configuration not stated) | 2440 | 11 | 2330 | 9830 |  |  |  |  |  |
| CCCc1nn(C)c2c(=O)[nH]c(-c3cc(-c4ccc(C(=O)NO)nc4)ccc3OCC)nc12 | 2360 | 4 | 861 | > 20000 |  | 1.52 |  |  | < 0.4 |
| CCCc1nn(C)c2c(=O)[nH]c(-c3cc(-c4ccc(C(=O)NO)o4)ccc3OCC)nc12 | > 20000 | 5 | 5570 | > 20000 |  |  |  |  |  |
| CCCc1nn(C)c2c(=O)[nH]c(-c3cc(S(=O)(=O)N4CCN(C)CC4)ccc3OCC)nc12 |  |  |  |  |  | 2.75 |  | > 100000 |  |
| CCCc1nn(C)c2c(=O)[nH]c(-c3cc(C(=O)NO)ccc3OCC)nc12 | 6420 | 5 | > 20000 | > 20000 |  |  |  |  |  |

Further lines, with some results ahead:

| IC50 [1] [nM] | IC50 [3] [nM] | IC50 [4] [nM] | IC50 [5] [nM] | IC50 [7] [nM] | Papp at 18 h, 50 µM [9] [×10⁻⁶ cm/s] | SMILES | Ratio pIC50 [2] | CC50 at 72 h [6] [nM] | selectivity ratio [8] |
| --- | --- | --- | --- | --- | --- | --- | --- | --- | --- |
| 118 | 17 | 709 | 712 |  |  | CCCc1nn(C)c2c(=O)[nH]c(-c3cc(NCC4CCN(c5ncc(C(=O)NO)cn5)CC4)ccc3OCC)nc12 | > 0.6 |  |  |
| > 20000 | 57 | > 20000 | > 20000 |  |  | CCCc1nn(C)c2c(=O)[nH]c(-c3cc(CC4CCN(CCC(=O)NO)CC4)ccc3OCC)nc12 |  |  |  |
| 9270 | 40 | 10100 | > 20000 |  |  | CCCc1nn(C)c2c(=O)[nH]c(-c3cc(N4CCCC5(CCC(C(=O)NO)CC5)C4)ccc3OCC)nc12 (configuration not stated) |  |  |  |
| 7080 | 44 | 10400 | > 20000 |  |  | CCCc1nn(C)c2c(=O)[nH]c(-c3cc(NCCC(=O)NO)ccc3OCC)nc12 |  |  |  |
| 7810 | 20 | 1600 | 17500 |  |  | CCCc1nn(C)c2c(=O)[nH]c(-c3cc(NC4CCN(c5ccc(C(=O)NO)cc5)CC4)ccc3OCC)nc12 |  |  |  |
| 1100 | 2 | 360 | 4640 |  |  | CCCc1nn(C)c2c(=O)[nH]c(-c3cc(S(=O)(=O)N4CCN(CCCC(=O)NO)CC4)ccc3OCC)nc12 |  |  |  |
| 406 | 0.5 | 87 | 1940 |  |  | CCCc1nn(C)c2c(=O)[nH]c(-c3cc(S(=O)(=O)N4CCC(CCC(=O)NO)CC4)ccc3OCC)nc12 |  |  |  |
| 12900 | 12 | 4340 | > 20000 |  |  | CCCc1nn(C)c2c(=O)[nH]c(-c3cc(N4CCC5(CCC(C(=O)NO)C5)CC4)ccc3OCC)nc12 (configuration not stated) |  |  |  |
| 4810 | 46 | 2120 | > 20000 |  |  | CCCc1nn(C)c2c(=O)[nH]c(-c3cc(CCC(=O)NO)ccc3OCC)nc12 |  |  |  |
| > 20000 | 19 | > 20000 | > 20000 |  |  | CCCc1nn(C)c2c(=O)[nH]c(-c3cc(CC(=O)NO)ccc3OCC)nc12 |  |  |  |
| 603 | 24 | 1060 | 2030 |  |  | CCCc1nn(C)c2c(=O)[nH]c(-c3cc(N4CCC(CCC(=O)NO)CC4)ccc3OCC)nc12 |  |  |  |
| 6910 | 70 | 5130 | > 20000 |  |  | CCCc1nn(C)c2c(=O)[nH]c(-c3cc(C4CCC(CC(=O)NO)CC4)ccc3OCC)nc12 (configuration not stated) |  |  |  |
| 7620 | 207 | 9640 | > 20000 |  |  | CCCc1nn(C)c2c(=O)[nH]c(-c3cc(CN4CCC(C(=O)NO)CC4)ccc3OCC)nc12 |  |  |  |
| 10500 | 3 | 2360 | > 20000 |  |  | CCCc1nn(C)c2c(=O)[nH]c(-c3cc(S(=O)(=O)N4CCN(CCC(=O)NO)CC4)ccc3OCC)nc12 |  |  |  |
